Laboratory results taken from ChEMBL document CHEMBL4689842, “EUbOPEN Chemogenomics Library wave 1” (2021).

Test system: Fibroblast
Assay: Multiplex assay against human fibroblast
Format: toxicity, cell-based
Outline: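 Per cents of healthy-nucleus cells form the tubulin, mitochondrial-mass and membrane-permeability phenotype values. Live cells were stained at seeding with Hoechst33342, BioTracker Green Microtubule Cytoskeleton Dye, MitoTracker Red and Annexin V Alexa Fluor 680. After compound addition they were imaged on a CQ1 microscope at 37°C and 5% CO2, and CellPathfinder machine-learning gating split them into Hoechst high-intensity objects or normal cells, normal cells into healthy, pyknosed or fragmented nuclei, and pyknosed cells into mitotic or apoptotic.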

[1] = 12 h, 1 µM, compound concentration 1 uM, replicate 1
[2] = 12 h, 1 µM, compound concentration 1 uM, replicate 2
[3] = 12 h, 10 µM, compound concentration 10 uM, replicate 1
[4] = 12 h, 10 µM, compound concentration 10 uM, replicate 2
[5] = 24 h, 1 µM, compound concentration 1 uM, replicate 1
[6] = 24 h, 1 µM, compound concentration 1 uM, replicate 2
[7] = 24 h, 10 µM, compound concentration 10 uM, replicate 1
[8] = 24 h, 10 µM, compound concentration 10 uM, replicate 2
[9] = 48 h, 1 µM, compound concentration 1 uM, replicate 1
[10] = 48 h, 1 µM, compound concentration 1 uM, replicate 2
[11] = 48 h, 10 µM, compound concentration 10 uM, replicate 1
[12] = 48 h, 10 µM, compound concentration 10 uM, replicate 2

For Cl.Oc1ccc2c3c1O[C@H]1c4[nH]c5c(c4C[C@@]4(O)[C@@H](C2)N(CC2CC2)CC[C@]314)C[C@@]1(O)[C@H]2Cc3ccc(O)c4c3[C@@]1(CCN2CC1CC1)[C@H]5O4, the “Population Apoptotic (%)” value [1] was 71%, the “Population Fragmented Nuclei (%)” value [1] was 27% and the “Population Healthy Nuclei (%)” value [1] was 40%. For the same compound, the “Population Hoechst High Intensity Objects (%)” value [1] was 15%, the “Population Membrane Permeable-Phenotype (%)” value [1] was 20% and the “Population Mitochondria Different-Phenotype (%)” value [1] was 11%. The “Population Mitotic Cells (%)” value [1] was 28%, the “Population Normal (%)” value [1] was 84% and the “Population Pyknosed Nuclei (%)” value [1] was 32%. For the same compound, the “Population Tubulin-Different-Phenotype (%)” value [1] was 31%, the “Total Cell Count” value [1] was 103 and the “Population Apoptotic (%)” value [2] was 42%. The “Population Fragmented Nuclei (%)” value [2] was 3%, the “Population Healthy Nuclei (%)” value [2] was 86% and the “Population Hoechst High Intensity Objects (%)” value [2] was 9%. For the same compound, the “Population Membrane Permeable-Phenotype (%)” value [2] was 10%, the “Population Mitochondria Different-Phenotype (%)” value [2] was 19% and the “Population Mitotic Cells (%)” value [2] was 57%. For the same compound, the “Population Normal (%)” value [2] was 90%, the “Population Pyknosed Nuclei (%)” value [2] was 10% and the “Population Tubulin-Different-Phenotype (%)” value [2] was 17%. For the same compound, the “Total Cell Count” value [2] was 97, the “Population Apoptotic (%)” value [3] was 69% and the “Population Fragmented Nuclei (%)” value [3] was 23%. The “Population Healthy Nuclei (%)” value [3] was 47%, the “Population Hoechst High Intensity Objects (%)” value [3] was 8% and the “Population Membrane Permeable-Phenotype (%)” value [3] was 25%. The “Population Mitochondria Different-Phenotype (%)” value [3] was 5%, the “Population Mitotic Cells (%)” value [3] was 30% and the “Population Normal (%)” value [3] was 91%. For the same compound, the “Population Pyknosed Nuclei (%)” value [3] was 28%, the “Population Tubulin-Different-Phenotype (%)” value [3] was 41% and the “Total Cell Count” value [3] was 173. For the same compound, the “Population Apoptotic (%)” value [4] was 93%, the “Population Fragmented Nuclei (%)” value [4] was 12% and the “Population Healthy Nuclei (%)” value [4] was 48%. For the same compound, the “Population Hoechst High Intensity Objects (%)” value [4] was 7%, the “Population Membrane Permeable-Phenotype (%)” value [4] was 52% and the “Population Mitochondria Different-Phenotype (%)” value [4] was 26%. For the same compound, the “Population Mitotic Cells (%)” value [4] was 6%, the “Population Normal (%)” value [4] was 92% and the “Population Pyknosed Nuclei (%)” value [4] was 38%. The “Population Tubulin-Different-Phenotype (%)” value [4] was 89%, the “Total Cell Count” value [4] was 73 and the “Population Apoptotic (%)” value [5] was 66%. The “Population Fragmented Nuclei (%)” value [5] was 19%, the “Population Healthy Nuclei (%)” value [5] was 51% and the “Population Hoechst High Intensity Objects (%)” value [5] was 14%. The “Population Membrane Permeable-Phenotype (%)” value [5] was 27%, the “Population Mitochondria Different-Phenotype (%)” value [5] was 2% and the “Population Mitotic Cells (%)” value [5] was 33%. For the same compound, the “Population Normal (%)” value [5] was 85%, the “Population Pyknosed Nuclei (%)” value [5] was 29% and the “Population Tubulin-Different-Phenotype (%)” value [5] was 43%. For the same compound, the “Total Cell Count” value [5] was 84, the “Population Apoptotic (%)” value [6] was 25% and the “Population Fragmented Nuclei (%)” value [6] was 3%. The “Population Healthy Nuclei (%)” value [6] was 91%, the “Population Hoechst High Intensity Objects (%)” value [6] was 4% and the “Population Membrane Permeable-Phenotype (%)” value [6] was 10%. For the same compound, the “Population Mitochondria Different-Phenotype (%)” value [6] was 13%, the “Population Mitotic Cells (%)” value [6] was 75% and the “Population Normal (%)” value [6] was 95%. For the same compound, the “Population Pyknosed Nuclei (%)” value [6] was 4%, the “Population Tubulin-Different-Phenotype (%)” value [6] was 18% and the “Total Cell Count” value [6] was 94. The “Population Apoptotic (%)” value [7] was 65%, the “Population Fragmented Nuclei (%)” value [7] was 18% and the “Population Healthy Nuclei (%)” value [7] was 62%. For the same compound, the “Population Hoechst High Intensity Objects (%)” value [7] was 15%, the “Population Membrane Permeable-Phenotype (%)” value [7] was 25% and the “Population Mitochondria Different-Phenotype (%)” value [7] was 3%. The “Population Mitotic Cells (%)” value [7] was 34%, the “Population Normal (%)” value [7] was 84% and the “Population Pyknosed Nuclei (%)” value [7] was 19%. For the same compound, the “Population Tubulin-Different-Phenotype (%)” value [7] was 27%, the “Total Cell Count” value [7] was 178 and the “Population Apoptotic (%)” value [8] was 76%. The “Population Fragmented Nuclei (%)” value [8] was 13%, the “Population Healthy Nuclei (%)” value [8] was 58% and the “Population Hoechst High Intensity Objects (%)” value [8] was 13%. The “Population Membrane Permeable-Phenotype (%)” value [8] was 48%, the “Population Mitochondria Different-Phenotype (%)” value [8] was 33% and the “Population Mitotic Cells (%)” value [8] was 23%. The “Population Normal (%)” value [8] was 86%, the “Population Pyknosed Nuclei (%)” value [8] was 28% and the “Population Tubulin-Different-Phenotype (%)” value [8] was 77%. For the same compound, the “Total Cell Count” value [8] was 91, the “Population Apoptotic (%)” value [9] was 60% and the “Population Fragmented Nuclei (%)” value [9] was 26%. For the same compound, the “Population Healthy Nuclei (%)” value [9] was 52%, the “Population Hoechst High Intensity Objects (%)” value [9] was 16% and the “Population Membrane Permeable-Phenotype (%)” value [9] was 32%. For the same compound, the “Population Mitochondria Different-Phenotype (%)” value [9] was 5%, the “Population Mitotic Cells (%)” value [9] was 40% and the “Population Normal (%)” value [9] was 83%. The “Population Pyknosed Nuclei (%)” value [9] was 21%, the “Population Tubulin-Different-Phenotype (%)” value [9] was 43% and the “Total Cell Count” value [9] was 85. For the same compound, the “Population Apoptotic (%)” value [10] was 75%, the “Population Fragmented Nuclei (%)” value [10] was 16% and the “Population Healthy Nuclei (%)” value [10] was 78%. The “Population Hoechst High Intensity Objects (%)” value [10] was 7%, the “Population Membrane Permeable-Phenotype (%)” value [10] was 18% and the “Population Mitochondria Different-Phenotype (%)” value [10] was 0%. For the same compound, the “Population Mitotic Cells (%)” value [10] was 25%, the “Population Normal (%)” value [10] was 92% and the “Population Pyknosed Nuclei (%)” value [10] was 4%. The “Population Tubulin-Different-Phenotype (%)” value [10] was 26%, the “Total Cell Count” value [10] was 103 and the “Population Apoptotic (%)” value [11] was 61%. The “Population Fragmented Nuclei (%)” value [11] was 31%, the “Population Healthy Nuclei (%)” value [11] was 55% and the “Population Hoechst High Intensity Objects (%)” value [11] was 18%. The “Population Membrane Permeable-Phenotype (%)” value [11] was 30%, the “Population Mitochondria Different-Phenotype (%)” value [11] was 6% and the “Population Mitotic Cells (%)” value [11] was 38%. The “Population Normal (%)” value [11] was 81%, the “Population Pyknosed Nuclei (%)” value [11] was 12% and the “Population Tubulin-Different-Phenotype (%)” value [11] was 34%. The “Total Cell Count” value [11] was 172, the “Population Apoptotic (%)” value [12] was 66% and the “Population Fragmented Nuclei (%)” value [12] was 29%. The “Population Healthy Nuclei (%)” value [12] was 66%, the “Population Hoechst High Intensity Objects (%)” value [12] was 10% and the “Population Membrane Permeable-Phenotype (%)” value [12] was 14%. The “Population Mitochondria Different-Phenotype (%)” value [12] was 1%, the “Population Mitotic Cells (%)” value [12] was 33% and the “Population Normal (%)” value [12] was 89%. For the same compound, the “Population Pyknosed Nuclei (%)” value [12] was 3%, the “Population Tubulin-Different-Phenotype (%)” value [12] was 41% and the “Total Cell Count” value [12] was 94.
